Test results: article PMC12574688 (European journal of medicinal chemistry, 2025)
Read-outs that look alike come from different tables or passages of the source.

Tests used:
MDA.MB.231 cells = assay: Colony formation assay; format: cell-based; settings: varying concentrations
BT-20 cells = assay: Colony formation assay; format: cell-based; settings: varying concentrations
MDA.MB.231 cell line = assay: MTT cytotoxicity / cell viability assay; format: cell-based
BRK = BRK (Homo sapiens, UniProt Q13882); assay: BRK biochemical inhibitory assay; settings: for inhibition at 2 µM: read-out: % BRK Inhibition
Chain of BRK (Q13882 whole entry): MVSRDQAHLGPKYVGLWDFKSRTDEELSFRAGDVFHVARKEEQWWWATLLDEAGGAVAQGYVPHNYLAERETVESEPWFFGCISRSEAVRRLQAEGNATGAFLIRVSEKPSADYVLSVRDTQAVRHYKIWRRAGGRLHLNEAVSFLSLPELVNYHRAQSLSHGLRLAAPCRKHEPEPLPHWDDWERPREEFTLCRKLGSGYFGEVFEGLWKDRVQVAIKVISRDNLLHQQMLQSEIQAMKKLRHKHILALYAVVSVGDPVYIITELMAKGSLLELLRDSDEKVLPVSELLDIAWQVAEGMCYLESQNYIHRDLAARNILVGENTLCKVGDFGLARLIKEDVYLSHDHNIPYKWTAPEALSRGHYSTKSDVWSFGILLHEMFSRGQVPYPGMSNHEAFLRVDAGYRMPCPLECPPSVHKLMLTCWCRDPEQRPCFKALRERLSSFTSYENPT
Outline: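 Human BRK kinase pre-incubated with test compound for 10 min, then substrate and ATP mix added. Kinase reaction run 1 h. ADP-Glo reagent added for 40 min, then kinase detection reagent for 45 min. Luminescence read. Single-point screens run at 2 μM and at 0.2 μM test compound, given as % BRK inhibition.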

HCC1806 cells = assay: Colony formation assay; format: cell-based; settings: single concentration of 10 μM
[1] = tested on: AKT phosphorylation in BT-20 cells; assay: Western blot of AKT phosphorylation; format: cell-based; settings: vs control, preliminary western blot (Figure S3)

`Oc1cccc(Nc2ccnc3[nH]c4ccccc4c23)c1` [Compound 4f, tilfrinib] was tested, and the colony formation (MDA.MB.231 cells) was “reduce the colony formation”, the colony formation (BT-20 cells) was “reduce the colony formation” and the “Cellular assay MDA.MB.231 % Inhibition 10 μM” value (MDA.MB.231 cell line; MTT, 10 μM, 72h treatment) was 31.40%. For the same molecule, the “cytotoxicity in viability studies” value (MDA.MB.231 cell line; viability studies, in words) was “minimal cytotoxicity”, the “Biochemical assay % Inhibition 0.2 μM” value (BRK; 0.2 μM, ADP-Glo (Table 3)) was 86% and the “Biochemical assay % Inhibition 2 μM” value (BRK; 2 μM, ADP-Glo (Table 3)) was 100%. For the same molecule, the IC50 (BRK; read-out: BRK IC50, enzymatic inhibition) was 25 nM, the IC50 (BRK; read-out: Biochemical assay IC50, ADP-Glo (Table 3)) was 25.7 ± 5.05 nM and the “% BRK Inhibition” value (BRK; single point, 2 μM, ADP-Glo, pyrimido-indole derivatives (Table 1)) was 100.0 ± 7.8%. For the same molecule, the colony formation (HCC1806 cells) was “reduce the colony formation” and the AKT phosphorylation [1] was “increase in AKT phosphorylation”.
Work on `Oc1cccc(-c2cncc(Cl)n2)c1` [Compound 26, 3-(6-chloropyrazin-2-yl)phenol] yielded an inhibition at 2 µM (BRK) of 29.6 ± 22.9%.
With `Oc1cccc(-c2cnc3ccccc3n2)c1` [Compound 32, 3-(quinoxalin-2-yl)phenol] the inhibition at 2 µM (BRK) was 48.9 ± 8.9%.
`Oc1cccc(Nc2ncnc3cc(Br)ccc23)c1` [Compound 35, 3-((7-bromoquinazolin-4-yl)amino)phenol] showed an inhibition at 2 µM (BRK) of 76.1 ± 7.3%.
